Results reported in ChEMBL document CHEMBL1123173, “Synthesis and antiherpes virus activity of phosphate and phosphonate derivatives of 9-[(1,3-dihydroxy-2-propoxy)methyl]guanine” (1986).
Active and inactive are the calls of the source. No cut-off for these calls is given here.

Legend:
MRC5 = experiment: In vitro antiviral activity was measured against HCMV(AD-169) in MRC5 cells; format: functional; conditions: Homo sapiens, read-out: ID50 (the source's name)
Mus musculus [1] = experiment: Effect of oral treatment with compound on HSV-2 induced mortality in mice at 10 mg/kg dose; format: functional
In short: (§1)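 Female Swiss-Webster mice, about 20 g, infected intraperitoneally with 5×10^4 PFU of HSV-2 strain G (about ten LD50). Oral dosing once every 24 h for 4 days, starting 24 h post-infection, with a saline-treated control group. Groups of 19–20 mice. Survivors were scored and compared by Fisher exact test. Mean survival time (days ± SD) was compared by Mann-Whitney U test. NS means p > 0.05.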

Mus musculus [2] = experiment: (§2) Effect of oral treatment with compound on HSV-2 induced mortality in mice at 5 mg/kg dose; NS=Not significant; format: functional, organism-based; design: dose 5 mg/kg
In short: (§3)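 Female Swiss-Webster mice (ca. 20 g) infected intraperitoneally with 5×10^4 PFU HSV-2 strain G (about ten 50% lethal doses). Oral dosing once every 24 h for 4 days, starting 24 h postinfection; saline controls. Survivors/total recorded, survivor increase tested by Fisher exact test; mean survival time (days ± standard deviation) compared by Mann-Whitney U test.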

Mus musculus [3] = experiment: Effect of on mean survival time upon oral treatment on HSV-2 induced mortality in mice at 10 mg/kg dose; format: functional; in short: as §1
Mus musculus [4] = experiment: Effect of on mean survival time upon oral treatment on HSV-2 induced mortality in mice at 20 mg/kg dose; format: functional; in short: as §1
Mus musculus [5] = experiment: Effect of on mean survival time upon oral treatment on HSV-2 induced mortality in mice at 5 mg/kg dose; format: functional; in short: as §1
Mus musculus [6] = experiment: Effect of oral treatment with compound on HSV-2 induced mortality in mice at 5 mg/kg dose; format: functional; in short: as §1
Mus musculus [7] = experiment: (§4) Effect of oral treatment with compound on HSV-2 induced mortality in mice at 10 mg/kg dose; NS=Not significant; format: functional, organism-based; design: dose 10 mg/kg; in short: as §1
Mus musculus [8] = experiment: Effect of oral treatment with compound on HSV-2 induced mortality in mice at 20 mg/kg dose; format: functional; in short: as §1
Mus musculus [9] = experiment: (§5) Effect of oral treatment with compound on HSV-2 induced mortality in mice at 20 mg/kg dose; NS=Not significant; format: functional, organism-based; design: dose 20 mg/kg; in short: as §1
Mus musculus [10] = experiment: as §2; format: functional, organism-based; design: dose 5 mg/kg; in short: as §1; remark: listed apart in the source
Mus musculus [11] = experiment: Effect of oral treatment with compound on HSV-2 induced mortality in mice at 10 mg/kg dose; 4/20; format: functional; in short: as §1
Mus musculus [12] = experiment: Effect of oral treatment with compound on HSV-2 induced mortality in mice at 20 mg/kg dose; 6/20; format: functional; in short: as §1
Vero [13] = experiment: In vitro anticellular activity was measured against vero cells; format: functional; conditions: Chlorocebus sabaeus, read-out: ID50 (the source's name)
In short: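 Cell proliferation assay in uninfected Vero cells.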

Vero [14] = experiment: In vitro antiviral activity was measured against HSV-1 (F delta 305) in Vero cells; format: functional; conditions: Chlorocebus sabaeus, read-out: ID50 (the source's name)
Vero [15] = experiment: In vitro antiviral activity was measured against HSV-1 (MP-PAA/DHPG) in Vero cells; format: functional; conditions: Chlorocebus sabaeus, read-out: ID50 (the source's name)
Vero [16] = experiment: In vitro antiviral activity was measured against HSV-2(G) in Vero cells; format: functional; conditions: Chlorocebus sabaeus, read-out: ID50 (the source's name)
Vero [17] = experiment: In vitro antiviral activity was measured against HSV-1(F) in Vero cells; format: functional; conditions: Chlorocebus sabaeus, read-out: ID50 (the source's name)
Mus musculus [18] = experiment: as §4; format: functional, organism-based; design: dose 10 mg/kg; in short: as §3; remark: listed apart in the source
Mus musculus [19] = experiment: Effect of oral treatment with compound on HSV-2 induced mortality in mice at 5 mg/kg dose; 8/20; format: functional; in short: as §1
Mus musculus [20] = experiment: Effect of oral treatment with compound on HSV-2 induced mortality in mice at 10 mg/kg dose; 3/20; format: functional; in short: as §1
Mus musculus [21] = experiment: Effect of oral treatment with compound on HSV-2 induced mortality in mice at 20 mg/kg dose; 10/20; format: functional; in short: as §1
Mus musculus [22] = experiment: as §5; format: functional, organism-based; design: dose 20 mg/kg; in short: as §3; remark: listed apart in the source
Mus musculus [23] = experiment: Effect of oral treatment with compound on HSV-2 induced mortality in mice at 5 mg/kg dose; 3/20; format: functional; in short: as §1
Mus musculus [24] = experiment: Effect of oral treatment with compound on HSV-2 induced mortality in mice at 10 mg/kg dose; 0/20; format: functional; in short: as §1
Mus musculus [25] = experiment: Effect of oral treatment with compound on HSV-2 induced mortality in mice at 20 mg/kg dose; 3/20; format: functional; in short: as §1

SMILES	IC50 (MRC5) [µM]	MST increase (Mus musculus [2])	MST (Mus musculus [3]) [days]	MST (Mus musculus [4]) [days]	MST (Mus musculus [5]) [days]	Survivor increase (Mus musculus [7])	p-value for mean survival time increase (Mus musculus [8])	Survivor increase (Mus musculus [9])	Survivor increase (Mus musculus [10])	IC50 (Vero [13]) [µM]	IC50 (Vero [14]) [µM]	IC50 (Vero [15]) [µM]	IC50 (Vero [16]) [µM]	IC50 (Vero [17]) [µM]	MST increase (Mus musculus [18])	also measured
Nc1nc(O)c2ncn(COC(COP(=O)(O)O)COP(=O)(O)O)c2n1	8	inactive	10.8	10.6	9.6	inactive	<0.02	inactive	inactive	800	13	> 200	5	0.4	–	MST increase (Mus musculus [1]): <0.05; Survivors (Mus musculus [6]): 8; Survivors (Mus musculus [11]): 4; Survivors (Mus musculus [12]): 6
Nc1nc2c(ncn2COC2COP(=O)(O)OC2)c(=O)[nH]1 (centres undefined)	6	inactive	10.6	11.6	10.4	inactive	<0.01	–	inactive	40	0.5	7	6	2	inactive	Survivors (Mus musculus [19]): 8; Survivor increase (Mus musculus [8]): 0.01; Survivors (Mus musculus [20]): 3; Survivors (Mus musculus [21]): 10
Nc1nc(O)c2ncn(COC(CO)CCP(=O)(O)O)c2n1 (centres undefined)	10	inactive	8.3	8.3	8.2	inactive	–	inactive	inactive	> 1000	50	> 200	> 100	28	inactive	MST increase (Mus musculus [22]): inactive; Survivors (Mus musculus [23]): 3; Survivors (Mus musculus [24]): 0; Survivors (Mus musculus [25]): 3
